Screens as filed in PubChem.
Rows were chosen to be rich in hits. Some 6.7% of all compounds tested hit in one or more screens of this group.
GRIN3A LBD mod: binders of NR3A ligand-binding domain, primary screen, biophysical, differential scanning fluorimetry, uHTS; Tm shift relative to glycine control, % at 25 µM; actives 2.5% (n = 340,000); Glutamate receptor ionotropic, NMDA 3A (GRIN3A) ligand-binding domain; NR3A LBD differential scanning fluorimetry, Tm shift; 0% = protein alone, 100% = glycine-bound protein; AID 1259313, 2017;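 active = melting temperature shift of at least 10% of the positive control shift, at one fixed dose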
T cruzi inh: inhibitors of intracellular T. cruzi growth, primary screen, luminescence, NIH3T3 host cells | actives 1.4% (n = 300,000) | inhibition, % (test concentration not listed) | T. cruzi beta-gal in NIH3T3, 90 h;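 active = mean inhibition across valid replicates above about 55%, limit read from the data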;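 note: signal also drops with host cell toxicity which is not excluded here; 0% = plate median of DMSO wells and 100% = zero luminescence signal; higher percent means less beta-gal luminescence so fewer parasites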
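Assay system: NIH/3T3 host cells with β-galactosidase reporter T. cruzi; input: 5,000 host fibroblasts per well; compound: single 50 nL compound addition per well in DMSO; timing: ≥90 h infection period, 3 h prior cell attachment; measured by: GalScreen β-gal luminescence, detergent lysis, 60 min; evaluation: percent inhibition of parasite-derived β-gal signal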
CHOP inhibitor: inhibitors of CHOP promoter induction, primary screen, cell-based, unfolded protein response, luciferase reporter. CHO-K1 CHOP-promoter luciferase, tunicamycin-induced, 15-18 h. inhibition, % at 10 µM. actives 3.8% (n = 220,000). AID 2732, 2010;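 active = compounds that reduced the stress-induced luciferase reporter signal by more than about 70% of percent inhibition, limit read from the data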;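 note: 0% = tunicamycin plus vehicle and 100% = wells without tunicamycin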
Beta apoptosis: inhibitors of cytokine-induced beta cell apoptosis, primary screen, luminescence. actives 0.8% (n = 300,000). protection from apoptosis, % (no concentration beside the values). INS-1E cytokine-induced death, ATP luminescence, 48 h; percent of positive-control rescue, neutral wells zero;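 active = Every replicate reaches about 75%, or at least half do and their mean reaches it too, limit read from the data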;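 note: 0% = cytokine-treated negative control wells and 100% = positive control rescue; higher means more ATP so stronger rescue from cytokine killing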
CSC inhib: cancer stem cell viability inhibitors, primary screen, luminescence. cancer stem cell-like cells viability. inhibition, % at 7.5 µM. actives 1.1% (n = 300,000). AID 2717, 2010; in the data active = inhibition above about 75%; tested in HMLE shEcad cells
PREPL inh: PREPL enzyme inhibitors, primary screen, biochemical, fluorescence polarization | Prolyl endopeptidase-like (Homo sapiens), Q4J6C6 | recombinant PREPL, fluorescence polarization activity-based probe | inhibition, % at 5.96 µM | actives 0.68% (n = 320,000) | AID 2751, 2010; in the data active = inhibition above about 43%;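 note: 0% = enzyme with DMSO and 100% = wells lacking enzyme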
An asterisk follows results filed as active; · = not tested or not shown.

SMILES | GRIN3A LBD mod | T cruzi inh | CHOP inhibitor | Beta apoptosis | CSC inhib | PREPL inh
O=C(COC(=O)C1CC1)Nc1ccc2c(c1)OCO2 | -4 | -5 | -12 | 1 | -12 | 0
C#Cc1ccc([C@@H]2C=C(C(=O)N3CCN(Cc4ccc5c(c4)OCO5)CC3)O[C@H](OCCCCO)C2)cc1 | -1 | 5 | 32 | 4 | 0 | 45*
CCCCCCC(=O)NNC(=O)c1c(O)c2ccccc2n(CC)c1=O | -1 | 10 | 93* | -1 | 10 | -1
COCCN(C(=O)CSc1nc2ccccc2o1)c1c(N)n(Cc2ccccc2)c(=O)[nH]c1=O | -1 | · | · | -4 | -29 | -10
CCn1cc(C(=O)O)c(=O)c2cc(F)c(N3CCN(C(=S)Nc4ccccc4OC)CC3)cc21 | 2 | -23 | -15 | 6 | -10 | -5
CCOC(=O)CSc1nc2c(sc(=S)n2-c2ccccc2OC)c(=O)n1Cc1ccco1 | 19* | 2 | 14 | 2 | 14 | 6
Nc1ccc(C(=O)Nc2nc3ccccc3s2)cc1 | 8 | -4 | 18 | 9 | 15 | 16
COc1ccc(CNC(=O)CSc2nc3[nH]ncc3c(=O)n2-c2ccccc2Br)cc1 | · | -1 | 7 | -2 | -11 | 0
S=C(Nc1ccccc1Cl)N(Cc1ccccc1)Cc1cccnc1 | 0 | 62* | 22 | 2 | 9 | 11
Clc1cccc(/C(Cc2nc3ccccc3[nH]2)=N\Nc2ccccc2)c1 | 13* | 5 | 58 | 13 | 54 | 9
CCC(C)(C)NC(=O)CN(C(=O)CCC(=O)Nc1nccs1)c1ccc2c(c1)OCCO2 | -2 | 8 | · | -4 | -1 | 6
CCn1c(=O)c(C(=O)NNC(=O)c2ccccc2)c(O)c2ccccc21 | -2 | 6 | · | 8 | 0 | 12
COc1cccc(NC(=O)c2cccc(Cl)c2)c1 | 28* | · | · | -2 | -3 | 0
COc1ccc(OCC(=O)N/N=C(\C)c2ccc(-n3ccnc3)cc2)cc1 | 4 | 7 | 2 | -3 | -1 | 7
CCOc1ccccc1C(=O)NN1C(=O)C2CCCCC2C1=O (centres undefined) | 23* | -4 | -5 | 0 | -23 | 3
Cc1ccccc1-c1nc(CS(=O)CC(=O)NCCc2ccc(Cl)cc2)c(C)o1 (centres undefined) | 489* | 19 | · | -5 | -16 | -32
C=CCN1C(=O)/C(=C2/Sc3ccccc3N2CC)SC1=S | -6 | 15 | · | 12 | -2 | -5
O=Cc1ccc(OC(=O)c2cc(Cl)nc3ccccc23)cc1 | 2 | -6 | 85* | -5 | -6 | 9
O=C(NNC(=S)NC(=O)c1cccnc1)c1ccc(Cl)cc1 | -3 | -11 | -1 | -1 | 17 | 1
COc1cccc(CN(C)CC2CCCN(CCc3ccccc3C)C2)c1 (centres undefined) | -1 | 55* | · | · | 4 | 0
CC(=O)c1ccc(-c2ccc(C(=O)NC3CCCCCC3)o2)cc1 | -4 | 4 | 20 | 10 | 12 | 2
Cc1nn(C(=O)CNS(=O)(=O)c2ccccc2)c(C)c1Sc1ccc(Cl)cc1 | -16 | 1 | 82* | -10 | · | 9
O=C(Nc1ccc(NC(=S)NC(=O)c2ccco2)cc1)c1ccccc1 | 15* | 2 | · | -4 | -7 | -6
Cc1cccc(C)c1OCc1cc(C(=O)N2CCN3CCCC3C2)no1 (centres undefined) | 13* | 14 | · | -1 | -8 | ·
Cc1nnc(SCCOc2ccccc2)s1 | 0 | -3 | 2 | -6 | 10 | -3
SMILES | GRIN3A LBD mod | T cruzi inh | CHOP inhibitor | Beta apoptosis | CSC inhib | PREPL inh
COc1cc(CC(=O)NCCCc2ccccc2)cc(OC)c1OC | 0 | -10 | · | -3 | -15 | 1
c1ccc(CSc2nnnn2-c2ccc3c(c2)OCCO3)nc1 | 4 | -13 | -1 | 2 | 2 | 13
COc1ccc(-c2c(C#N)c(SCC(=O)c3cc4ccccc4oc3=O)nc(C)c2C(=O)Nc2ccccc2)cc1 | 7 | -5 | 41 | 5 | 105* | 12
Nc1nc(Nc2ccccc2)nc(NC2CCCCC2)c1[N+](=O)[O-] | 4 | -3 | · | 28 | 104* | -4
Cc1ccc(C)c(OCCC(=O)N2CCN(S(=O)(=O)c3ccc([N+](=O)[O-])cc3)CC2)c1 | 1 | · | · | 8 | · | 6
CCC(=O)Nc1ccc2nc(C3CC3)n(Cc3ccc(C(C)(C)C)cc3)c(=O)c2c1 | -6 | 58* | 47 | 7 | 11 | -7
CC(C)OCCCNC(=S)N1CCC(C(=O)c2ccc(Cl)cc2)CC1 | 0 | 11 | · | 102* | -4 | -27
Cn1c(=O)c2sc3c(c2n(CC(=O)Nc2ccccc2)c1=O)COC(C)(C)C3 | -3 | 10 | · | 2 | -8 | -2
CCOC(=O)CSc1nc2c(sc(=S)n2-c2ccccc2OC)c(=O)n1-c1ccccc1OC | -2 | -11 | · | -3 | 1 | -12
CC(=O)c1ccc(-c2ccc([C@H]3[C@@H]4C=CCC[C@@]4(C)C(=O)N3Cc3ccccc3)c(F)c2)cc1 | -2 | 28 | 25 | 22 | 121* | -1
O=C(CC(=O)c1ccccc1)Nc1cccnc1Cl | 2 | 7 | -12 | -4 | -3 | 16
C[C@H]1CN([C@@H](C)CO)C(=O)Cc2cc(NC(=O)CCC(F)(F)F)ccc2O[C@H]1CN(C)Cc1ccc(-c2ccccc2)cc1 | -4 | · | · | 14 | 123* | 40
CC(C)C(NCC(=O)Nc1ccccc1C(=O)NC1CC1)c1ccccc1 (centres undefined) | 6 | · | · | 5 | · | -11
COc1ccc(S(=O)(=O)Nc2ccc(N3CCOCC3)cc2)cc1 | 1 | 8 | · | -1 | 5 | 0
CCOc1ccc(NC(=O)CCc2nnc3ccc(N4CCC5(CC4)OCCO5)nn23)cc1 | -1 | -5 | · | -4 | -18 | 1
O=C(N/N=C/c1ccc2c(c1)OCO2)c1ccc(NC(=O)c2ccccc2Cl)cc1 | 22* | 2 | · | 10 | 71 | 2
CCn1c(N)[n+](CC(=O)Nc2ccc(SC(F)F)cc2)c2ccccc21 | 2 | -5 | 28 | 5 | 2 | -5
O=C(NC(=O)c1cc([N+](=O)[O-])ccc1Cl)C1=C(N2CCCC2)COC1=O | 0 | · | · | 5 | · | -3
COc1ccc(N/C(N)=N/c2nc(C)c(Cc3ccccc3)c(=O)[nH]2)cc1 | 3 | 4 | · | · | 6 | 2
O=c1c2cccnc2[nH]c(=S)n1CCCN1CCN(c2ccccc2F)CC1 | 1 | -8 | 89* | 3 | -2 | -3
O=C(Cc1c[nH]c2ccccc12)Nc1ccc(N2CCOCC2)cc1 | 0 | 3 | -1 | -15 | -12 | 23
Cc1ccnc(NC(=O)/C=C/c2ccccc2Cl)c1 | 20* | -12 | 40 | -7 | 14 | 0
O=C(Nc1ccc(N2CCCCC2)cc1)c1cccnc1 | 0 | 7 | -21 | 4 | -1 | 12
Cc1ccc(Nc2ccc(S(=O)(=O)N3CCOCC3)cc2[N+](=O)[O-])cc1C | -1 | 11 | 27 | 33 | 13 | 23
